Experimental data taken from article PMC11336813 (Heliyon, 2024).
Like-named read-outs stand apart in the source and are kept apart here.

Experiments:
[1] = cited from earlier work
Free = assay type: in vivo, children with epilepsy
How it was run: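 Children aged 0–16 y on an unchanged oral PER dose for ≥4 weeks, dosed in the evening. Blood (2 mL, EDTA) drawn 8:00–10:00 a.m. next day, spun 1 610 ×g for 5 min, and plasma stored at −80 °C. Plasma (200 μL) ultrafiltered at 13 680 ×g for 20 min at 4 °C. Ultrafiltrate (40 μL) plus PER-D5 internal standard was methanol-precipitated, then run on C18 reversed-phase positive-mode MRM against a least-squares linear calibration.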

[2] = assay type: physicochemical; settings: n = 5
[3] = cited from earlier work; remark: listed apart in the source
[4] = Total PER plasma concentration by HPLC-MS/MS; assay type: in vivo, children with epilepsy
plasma proteins = settings: cited from earlier work
CYP2C9 = settings: human liver microsomes; cited from earlier work
CYP2C19 = settings: human liver microsomes; cited from earlier work
CYP3A4 = settings: human liver microsomes; cited from earlier work
[5] = 57 plasma samples, steady state
[6] = Group A: cotherapy enzyme inducers, n = 11
[7] = Group B: cotherapy not strong enzyme inducers/not inhibitors, n = 10
[8] = Group C: cotherapy enzyme inhibitors (VPA), n = 31
[9] = Group D: cotherapy enzyme inducers + VPA, n = 5
[10] = patient No. 25, PER 5 mg·d^−1 with VPA

In the case of `N#Cc1ccccc1-c1cc(-c2ccccn2)cn(-c2ccccc2)c1=O` [PER, Perampanel], the “Reference range of blood (total) PER concentration” value [1] is listed as 86 to 1000 ng/mL, the “Free concentration, range” value (Free; [5]) is listed as 0.42 to 23.14 ng/mL and the “Free concentration, mean ± SD” value (Free; 57 plasma samples, steady state, oral PER 2.00–8.00 mg·d^−1) is listed as 8.09 ± 5.85 ng/mL. The “Free PER concentration, mean ± SD” value (Free; [6]) was 4.80 ± 3.70 ng/mL, the “Free PER concentration, mean ± SD” value (Free; [7]) was 5.28 ± 5.57 ng/mL and the “Free PER concentration, mean ± SD” value (Free; [8]) was 9.84 ± 5.66 ng/mL. For the same molecule, the “Free PER concentration, mean ± SD” value (Free; [9]) was 10.09 ± 7.54 ng/mL, the “Free PER concentration, mean ± SD” value (Free; VPA cotherapy, n = 36) was 9.87 ± 5.83 ng/mL and the “Free drug PER concentration” value (Free; child No. 38, PER 2 mg·d^−1) was 1.95 ng/mL. For the same molecule, the “Free PER concentration, mean ± SD” value (Free; not VPA cotherapy, n = 21) was 5.03 ± 4.57 ng/mL, the “Free drug PER concentration” value (Free; [10]) was 17.71 ng/mL and the “Autosampler 5°C-8 h (x̄ ± s)” value ([2]; nominal 1 ng·mL^−1) was 1.03 ± 0.05 ng/mL. The “frozen at −20 °C for 15 days (x̄ ± s)” value ([2]; nominal 1 ng·mL^−1) was 0.96 ± 0.09 ng/mL, the “frozen at −20 °C for 30 days (x̄ ± s)” value ([2]; nominal 1 ng·mL^−1) was 0.96 ± 0.08 ng/mL and the “frozen at −80 °C for 45 days (x̄ ± s)” value ([2]; nominal 1 ng·mL^−1) was 0.97 ± 0.02 ng/mL. For the same molecule, the “frozen at −80 °C for 60 days (x̄ ± s)” value ([2]; nominal 1 ng·mL^−1) was 0.95 ± 0.07 ng/mL, the “Short-term 4 h (x̄ ± s)” value ([2]; nominal 1 ng·mL^−1, room temperature (about 25 °C) 4 h) was 1.01 ± 0.09 ng/mL and the “Freeze-thaw Stability (x̄ ± s)” value ([2]; nominal 1 ng·mL^−1, three freeze–thaw cycles (−20 °C/room temperature)) was 1.02 ± 0.05 ng/mL. For the same molecule, the “Autosampler 5°C-8 h (x̄ ± s)” value ([2]; nominal 10 ng·mL^−1) was 9.99 ± 0.37 ng/mL, the “frozen at −20 °C for 15 days (x̄ ± s)” value ([2]; nominal 10 ng·mL^−1) was 9.99 ± 0.22 ng/mL and the “frozen at −20 °C for 30 days (x̄ ± s)” value ([2]; nominal 10 ng·mL^−1) was 9.79 ± 0.21 ng/mL. For the same molecule, the “frozen at −80 °C for 45 days (x̄ ± s)” value ([2]; nominal 10 ng·mL^−1) was 10.03 ± 0.38 ng/mL, the “frozen at −80 °C for 60 days (x̄ ± s)” value ([2]; nominal 10 ng·mL^−1) was 10.85 ± 0.38 ng/mL and the “Short-term 4 h (x̄ ± s)” value ([2]; nominal 10 ng·mL^−1, room temperature 4 h) was 9.94 ± 0.42 ng/mL. The “Freeze-thaw Stability (x̄ ± s)” value ([2]; nominal 10 ng·mL^−1, three freeze–thaw cycles) was 9.99 ± 0.08 ng/mL, the “Autosampler 5°C-8 h (x̄ ± s)” value ([2]; nominal 40 ng·mL^−1) was 37.53 ± 1.46 ng/mL and the “frozen at −20 °C for 15 days (x̄ ± s)” value ([2]; nominal 40 ng·mL^−1) was 39.06 ± 1.06 ng/mL. For the same molecule, the “frozen at −20 °C for 30 days (x̄ ± s)” value ([2]; nominal 40 ng·mL^−1) was 38.87 ± 1.52 ng/mL, the “frozen at −80 °C for 45 days (x̄ ± s)” value ([2]; nominal 40 ng·mL^−1) was 43.90 ± 1.23 ng/mL and the “frozen at −80 °C for 60 days (x̄ ± s)” value ([2]; nominal 40 ng·mL^−1) was 43.64 ± 1.27 ng/mL. For the same molecule, the “Short-term 4 h (x̄ ± s)” value ([2]; nominal 40 ng·mL^−1, room temperature 4 h) was 38.09 ± 1.40 ng/mL, the “Freeze-thaw Stability (x̄ ± s)” value ([2]; nominal 40 ng·mL^−1, three freeze–thaw cycles) was 37.39 ± 0.53 ng/mL and the “Autosampler 5°C-8 h (x̄ ± s)” value ([2]; nominal 120 ng·mL^−1) was 113.16 ± 0.76 ng/mL. For the same molecule, the “frozen at −20 °C for 15 days (x̄ ± s)” value ([2]; nominal 120 ng·mL^−1) was 121.27 ± 3.40 ng/mL, the “frozen at −20 °C for 30 days (x̄ ± s)” value ([2]; nominal 120 ng·mL^−1) was 119.85 ± 2.22 ng/mL and the “frozen at −80 °C for 45 days (x̄ ± s)” value ([2]; nominal 120 ng·mL^−1) was 130.97 ± 2.18 ng/mL. For the same molecule, the “frozen at −80 °C for 60 days (x̄ ± s)” value ([2]; nominal 120 ng·mL^−1) was 132.67 ± 1.39 ng/mL, the “Short-term 4 h (x̄ ± s)” value ([2]; nominal 120 ng·mL^−1, room temperature 4 h) was 111.97 ± 2.47 ng/mL and the “Freeze-thaw Stability (x̄ ± s)” value ([2]; nominal 120 ng·mL^−1, three freeze–thaw cycles) was 115.95 ± 6.88 ng/mL. For the same molecule, the Plasma half-life [3] was “approximately 105 h”, the “Decrease of mean PER AUC values” ([3]; with OXC) was 50% and the “Decrease in blood concentration” value ([3]; with drugs that induce liver CYP3A4/5) was 2–3 fold. For the same molecule, the “Decrease in PER plasma concentrations” value ([3]; with enzyme-induced AEDs (OXC, CBZ, PHB)) was 2–3 fold, the “Total concentration, range” value [4, 5] was 90.17 to 1867.73 ng/mL and the “Total PER concentration, mean ± SD” value [4, 6] was 311.32 ± 190.14 ng/mL. For the same molecule, the “Total PER concentration, mean ± SD” value [4, 7] was 490.97 ± 255.71 ng/mL, the “Total PER concentration, mean ± SD” value [4, 8] was 745.60 ± 415.53 ng/mL and the “Total PER concentration, mean ± SD” value [4, 9] was 780.14 ± 459.18 ng/mL. The “Total PER concentration, mean ± SD” value ([4]; VPA cotherapy, n = 36) was 750.40 ± 415.02 ng/mL, the “Total drug PER concentration” value ([4]; child No. 38, PER 2 mg·d^−1) was 289.24 ng/mL and the “Total PER concentration, mean ± SD” value ([4]; not VPA cotherapy, n = 21) was 396.87 ± 236.55 ng/mL. The “Total drug PER concentration” value [4, 10] was 1158.38 ng/mL, the “Bound to plasma proteins” value (plasma proteins; after oral administration) was 95% and the “Free PER available to exert pharmacological effects” value (plasma proteins) was 5%.

In the case of `CCCC(CCC)C(=O)O` [VPA, valproic acid], the “Inhibition of CYP2C9 activity” value (CYP2C9) is listed as “potent inhibition”, the “Inhibitory effect on CYP2C19” value (CYP2C19) is listed as “minor inhibitory effects” and the “Inhibitory effect on CYP3A4” value (CYP3A4) is listed as “minor inhibitory effects”.
